In ChEMBL document CHEMBL3102810, “Alkylamino derivatives of pyrazinamide: synthesis and antimycobacterial evaluation” (Bioorg Med Chem Lett, 2014):
Converted amounts (≈) assume the structure as drawn. The source made the active and inactive calls. No cut-off for these calls is given here.

Experiments:
[1] = system: Mycobacterium avium; assay: Antimycobacterial activity against pyrazinamide-resistant Mycobacterium avium CNCTC My 152/73 after 5 days by microplate alamar blue assay; format: functional; settings: CNCTC My 152/73, 120 h
Procedure, shortened: (§1)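 Microplate alamar blue assay run at pH 5.6, using conditions optimized for pyrazinamide. Strains came from the Czech National Collection of Type Cultures. MIC was read in µg/mL and converted to µM using molecular weight.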

[2] = Lipophilicity, log K of the compound by HPLC analysis; format: physicochemical
[3] = system: Mycobacterium avium; assay: Antimycobacterial activity against pyrazinamide-resistant Mycobacterium avium CNCTC My 80/72 after 5 days by microplate alamar blue assay; format: functional; settings: CNCTC My 80/72, 120 h; procedure, shortened: as §1
[4] = system: Mycobacterium kansasii; assay: Antimycobacterial activity against pyrazinamide-resistant Mycobacterium kansasii CNCTC My 235/80 after 5 days by microplate alamar blue assay; format: functional; settings: CNCTC My 235/80, 120 h; procedure, shortened: as §1
[5] = system: Mycobacterium tuberculosis; assay: Antimycobacterial activity against Mycobacterium tuberculosis H37Rv CNCTC My 331/88 after 5 days by microplate alamar blue assay; format: functional; settings: H37Rv CNCTC My 331/88, 120 h; procedure, shortened: as §1
[6] = system: Trichophyton mentagrophytes; assay: Antifungal activity against Trichophyton mentagrophytes 445 after 72 to 120 hrs by microdilution broth method; format: functional, organism-based
[7] = system: Lichtheimia corymbifera; assay: Antifungal activity against Absidia corymbifera 272 after 72 to 120 hrs by microdilution broth method; format: functional, organism-based
[8] = system: Aspergillus fumigatus; assay: Antifungal activity against Aspergillus fumigatus 231 after 72 to 120 hrs by microdilution broth method; format: functional, organism-based
[9] = system: Nakaseomyces glabratus; assay: Antifungal activity against Candida glabrata 20/I after 72 to 120 hrs by microdilution broth method; format: functional, organism-based
[10] = system: Trichosporon asahii; assay: Antifungal activity against Trichosporon asahii 1188 after 72 to 120 hrs by microdilution broth method; format: functional, organism-based
[11] = system: Pichia kudriavzevii; assay: Antifungal activity against Candida krusei E28 after 72 to 120 hrs by microdilution broth method; format: functional, organism-based
[12] = system: Candida tropicalis; assay: Antifungal activity against Candida tropicalis 156 after 72 to 120 hrs by microdilution broth method; format: functional, organism-based
[13] = system: Candida albicans; assay: Antifungal activity against Candida albicans ATCC 44859 after 72 to 120 hrs by microdilution broth method; format: functional, organism-based
[14] = system: Trichophyton mentagrophytes; assay: Antifungal activity against Trichophyton mentagrophytes after 72 to 120 hrs by microdilution broth method; format: functional, organism-based
[15] = system: Staphylococcus epidermidis; assay: Antibacterial activity against Staphylococcus epidermidis H 6966/08 after 48 hrs by microdilution broth method; format: functional
Procedure, shortened: (§2)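 Antibacterial screen with compound concentrations up to a highest level of 500 µM. Results expressed as MIC in µM.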

[16] = system: Klebsiella pneumoniae; assay: Antibacterial activity against ESBL positive Klebsiella pneumoniae J 14368/08 after 24 to 48 hrs by microdilution broth method; format: functional, organism-based; procedure, shortened: as §2
[17] = system: Klebsiella pneumoniae; assay: Antibacterial activity against Klebsiella pneumoniae D 11750/08 after 24 to 48 hrs by microdilution broth method; format: functional, organism-based; procedure, shortened: as §2
[18] = system: Enterococcus sp.; assay: Antibacterial activity against Enterococcus sp. J 14365/08 after 24 to 48 hrs by microdilution broth method; format: functional, organism-based; procedure, shortened: as §2
[19] = system: Staphylococcus epidermidis; assay: Antibacterial activity against methicillin-resistant Staphylococcus epidermidis H 5996/08 after 24 to 48 hrs by microdilution broth method; format: functional, organism-based
[20] = system: Pseudomonas aeruginosa; assay: Antibacterial activity against Pseudomonas aeruginosa CCM 1961 after 24 to 48 hrs by microdilution broth method; format: functional, organism-based; procedure, shortened: as §2
[21] = system: Escherichia coli; assay: Antibacterial activity against Escherichia coli CCM 4517 after 24 to 48 hrs by microdilution broth method; format: functional, organism-based; procedure, shortened: as §2
[22] = system: Staphylococcus aureus; assay: Antibacterial activity against Staphylococcus aureus CCM 4516/08 after 24 to 48 hrs by microdilution broth method; format: functional, organism-based; procedure, shortened: as §2
[23] = system: Staphylococcus epidermidis; assay: Antibacterial activity against Staphylococcus epidermidis H 6966/08 up to 500 uM after 24 to 48 hrs by microdilution broth method; format: functional, organism-based; procedure, shortened: as §2

CCCCCCCNc1cncc(C(N)=O)n1
MIC [1]: 100 µg/mL (≈ 423 µM) | log K [2]: 0.4273 | MIC [3]: 100 µg/mL (≈ 423 µM) | MIC [4]: 212 µM | MIC [5]: 106 µM | Activity [6]: inactive | Activity [7]: inactive | Activity [8]: inactive | Activity [9]: inactive | Activity [10]: inactive | Activity [11]: inactive | Activity [12]: inactive | Activity [13]: inactive | Activity [14]: inactive | Activity [15]: inactive | Activity [16]: inactive | Activity [17]: inactive | Activity [18]: inactive | Activity [19]: inactive | Activity [20]: inactive | Activity [21]: inactive | Activity [22]: inactive | Activity [23]: inactive

CNc1cnc(C(N)=O)cn1
MIC [1]: > 100 µg/mL | log K [2]: -0.6878 | MIC [3]: > 100 µg/mL | MIC [4]: > 100 µg/mL | MIC [5]: > 100 µg/mL | Activity [6]: inactive | Activity [7]: inactive | Activity [8]: inactive | Activity [9]: inactive | Activity [10]: inactive | Activity [11]: inactive | Activity [12]: inactive | Activity [13]: inactive | Activity [14]: inactive | Activity [15]: inactive | Activity [16]: inactive | Activity [17]: inactive | Activity [18]: inactive | Activity [19]: inactive | Activity [20]: inactive | Activity [21]: inactive | Activity [22]: inactive | Activity [23]: inactive

NC(=O)c1cncc(N)n1
MIC [1]: > 100 µg/mL | log K [2]: -0.7814 | MIC [3]: > 100 µg/mL | MIC [4]: > 100 µg/mL | MIC [5]: > 100 µg/mL | Activity [6]: inactive | Activity [7]: inactive | Activity [8]: inactive | Activity [9]: inactive | Activity [10]: inactive | Activity [11]: inactive | Activity [12]: inactive | Activity [13]: inactive | Activity [14]: inactive | Activity [15]: inactive | Activity [16]: inactive | Activity [17]: inactive | Activity [18]: inactive | Activity [19]: inactive | Activity [20]: inactive | Activity [21]: inactive | Activity [22]: inactive | Activity [23]: inactive

CNc1cncc(C(N)=O)n1
Activity [6]: inactive | Activity [7]: inactive | Activity [8]: inactive | Activity [9]: inactive | Activity [10]: inactive | Activity [11]: inactive | Activity [12]: inactive | Activity [13]: inactive | Activity [14]: inactive | Activity [15]: inactive | Activity [16]: inactive | Activity [17]: inactive | Activity [18]: inactive | Activity [19]: inactive | Activity [20]: inactive | Activity [21]: inactive | Activity [22]: inactive | Activity [23]: inactive

NC(=O)c1cncc(NCCc2ccccc2)n1
MIC [1]: > 100 µg/mL | log K [2]: -0.0986 | MIC [3]: > 100 µg/mL | MIC [4]: > 100 µg/mL | MIC [5]: > 100 µg/mL | Activity [6]: inactive | Activity [7]: inactive | Activity [8]: inactive | Activity [9]: inactive | Activity [10]: inactive | Activity [11]: inactive | Activity [12]: inactive | Activity [13]: inactive | Activity [14]: inactive | Activity [15]: inactive | Activity [16]: inactive | Activity [17]: inactive | Activity [18]: inactive | Activity [19]: inactive | Activity [20]: inactive | Activity [21]: inactive | Activity [22]: inactive | Activity [23]: inactive

CCCCNc1cncc(C(N)=O)n1
MIC [1]: > 100 µg/mL | log K [2]: -0.2162 | MIC [3]: > 100 µg/mL | MIC [4]: > 100 µg/mL | MIC [5]: 100 µg/mL | Activity [6]: inactive | Activity [7]: inactive | Activity [8]: inactive | Activity [9]: inactive | Activity [10]: inactive | Activity [11]: inactive | Activity [12]: inactive | Activity [13]: inactive | Activity [14]: inactive | Activity [15]: inactive | Activity [16]: inactive | Activity [17]: inactive | Activity [18]: inactive | Activity [19]: inactive | Activity [20]: inactive | Activity [21]: inactive | Activity [22]: inactive | Activity [23]: inactive
